Experiment [1] has as its target T1, Alkaline phosphatase, tissue-nonspecific isozyme (Mus musculus, UniProt P09242).
T1 sequence (P09242 whole entry): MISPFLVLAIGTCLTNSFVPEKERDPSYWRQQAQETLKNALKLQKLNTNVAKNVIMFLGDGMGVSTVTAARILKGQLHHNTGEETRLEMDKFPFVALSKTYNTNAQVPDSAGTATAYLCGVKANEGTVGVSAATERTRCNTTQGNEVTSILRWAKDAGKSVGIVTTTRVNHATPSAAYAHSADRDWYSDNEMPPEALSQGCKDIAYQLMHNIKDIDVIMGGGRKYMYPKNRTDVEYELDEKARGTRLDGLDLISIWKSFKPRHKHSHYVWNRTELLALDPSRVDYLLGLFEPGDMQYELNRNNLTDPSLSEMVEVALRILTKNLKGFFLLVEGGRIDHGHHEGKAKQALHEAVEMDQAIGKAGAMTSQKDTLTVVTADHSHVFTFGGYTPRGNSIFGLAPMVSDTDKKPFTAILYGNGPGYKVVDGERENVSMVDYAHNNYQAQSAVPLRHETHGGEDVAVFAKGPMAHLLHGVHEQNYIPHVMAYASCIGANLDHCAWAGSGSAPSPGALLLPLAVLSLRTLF
Briefly: Inhibition of alkaline phosphatase in mouse Sarcoma 180/TG cells. Conditions: read-out: I50. In kind it is cell-based. In a few lines: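 Partially purified particulate-bound alkaline phosphatase from Sarcoma 180/TG ascites cells (4360 units/mL); compounds tested as oxalate salts; IC50 taken as the concentration cutting observed enzyme activity by 50%.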

Experiment [2] has as its target T2, Alkaline phosphatase, tissue-nonspecific isozyme (Mus musculus) (UniProt P09242).
T2 sequence (whole entry): T1 sequence (P09242 whole entry)
Briefly: Inhibition of alkaline phosphatase in mouse Sarcoma 180/TG cells up to 5 x 10^-4 M. In kind it is cell-based. An outline of the steps:
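Particulate-bound alkaline phosphatase, partially purified from Sarcoma 180/TG ascites cells (4360 units/mL), exposed to oxalate salts at concentrations up to at least 5 x 10^-4 M and checked for significant inhibition.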

Experiment [3] in a line: Ratio of growth inhibition of mouse Sarcoma 180/TG cells in presence of […] to growth inhibition of mouse Sarcoma 180/TG cells in absence of […] at 10 uM after 96 hrs. The format is functional. In a few lines: (§1)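 Log-phase Sarcoma 180/TG cells were seeded at 10^4 cells/mL in Fischer's medium with 10% horse serum at 37 °C. They were given the oxalate salt with or without 6-thioguanine (10^-6 M) for 96 h, and cell number/mL was counted. Ratio = cell count with 6-thioguanine / count without × 100.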

Experiment [4] is described as follows: Ratio of growth inhibition of mouse Sarcoma 180/TG cells in presence of […] to growth inhibition of mouse Sarcoma 180/TG cells in absence of […] at 50 uM after 96 hrs. The format is functional. In a few lines: as §1
A short description of experiment [5]: Ratio of growth inhibition of mouse Sarcoma 180/TG cells in presence of […] to growth inhibition of mouse Sarcoma 180/TG cells in absence of […] at 100 uM after 96 hrs. In kind it is functional. An outline of the steps:
as §1

Active and inactive are the calls of the source. No cut-off for these calls is given here.

For `C1=CN2CC(c3ccc4ccccc4c3)N=C2S1` (racemic), the IC50 in experiment [1] was found to be 1 µM.

On to `N=c1sccn1CC(=O)c1ccc(Br)cc1`, for which the inhibition result in experiment [2] is “inactive”.

For the molecule `c1ccc(C2CN3CCSC3=N2)cc1` (racemic), the IC50 in experiment [1] is 38 µM.

On to `CC(=O)/N=C1\SCCN1CC(=O)c1ccc2ccccc2c1`, for which the inhibition entry in experiment [2] was “inactive”.

Consider `CC(=O)/N=c1\sccn1CC(=O)c1ccc(C)cc1`, for which the inhibition result in experiment [2] was “inactive”.

`CC(=O)/N=c1\sccn1CC(O)c1ccc(Br)cc1` (racemic): in experiment [2], the inhibition entry is “inactive”.

Turning to `CC(=O)/N=C1\SCCN1CC(=O)c1cccc(C)c1`, the inhibition result in experiment [2] was “inactive”.

For `Brc1ccc(C2CN3C=CSC3=N2)cc1` (racemic), the IC50 in experiment [1] was 1.3 µM.

Turning to `CC(=O)/N=C1\SCCN1CC(O)c1ccc2ccccc2c1` (racemic), the inhibition entry in experiment [2] was “inactive”.

Turning to `c1ccc2cc(C3CN4CCSC4=N3)ccc2c1` (racemic), the IC50 in experiment [1] is 9 µM.

Consider `CC(=O)/N=c1\sccn1CC(=O)c1ccc2ccccc2c1`, for which the inhibition entry in experiment [2] is “inactive”.

On to `C1=CN2CC(c3ccccc3)N=C2S1` (racemic), for which the IC50 in experiment [1] was found to be 45 µM.

`CSc1nc(-c2ccccc2)c[nH]1`: the inhibition result in experiment [2] was “inactive”.

For `N=C1SCCN1CC(=O)c1ccc2ccccc2c1`, the inhibition entry in experiment [2] is “inactive”.

With `CC(=O)/N=C1\SCCN1CC(O)c1cccc(C)c1` (racemic), the inhibition entry in experiment [2] was “inactive”.

Consider `Cc1ccc(C2CN3C=CSC3=N2)cc1` (racemic), for which the IC50 in experiment [1] is 6.6 µM.

For `Cc1ccc(C(=O)Cn2ccsc2=N)cc1`, the inhibition result in experiment [2] was “inactive”.

As for `Cc1ccc(C2CN3CCSC3=N2)cc1` (racemic), the IC50 in experiment [1] came to 8.1 µM.

Turning to `Brc1cccc(C2CN3C=CSC3=N2)c1` (racemic), in experiment [1], the IC50 was determined as 2 µM.

With `CC(=O)/N=c1\sccn1CC(O)c1ccc(C)cc1` (racemic), the inhibition entry in experiment [2] is “inactive”.

In the case of `C1=CN2CC(c3cccs3)N=C2S1` (racemic), the IC50 in experiment [1] was 50 µM.

`Brc1ccc(C2CN3CCSC3=N2)cc1` (racemic): the IC50 in experiment [1] came out at 2.6 µM.

`Brc1ccc([C@H]2CN3CCSC3=N2)cc1.O=C(O)C(=O)O`: the Ratio in experiment [3] was 69; in experiment [4], 66; in experiment [5], 49. In experiment [1], the IC50 came to 1.8 µM.

For `Cc1ccc(C2CN3C=CSC3=N2)cc1C` (racemic), the IC50 in experiment [1] amounted to 11 µM.

Turning to `N=c1sccn1CC(=O)c1ccc([N+](=O)[O-])cc1`, the inhibition result in experiment [2] is “inactive”.

In the case of `Clc1ccc(C2CN3CCSC3=N2)cc1` (racemic), in experiment [1], the IC50 turned out to be 4.5 µM.

Consider `CC(=O)/N=c1\sccn1CC(O)c1ccc2ccccc2c1` (racemic), for which the inhibition entry in experiment [2] is “inactive”.

For `CSc1nc(-c2ccccc2)cn1CCO`, the inhibition entry in experiment [2] was “inactive”.

`Cc1cccc(C(=O)CN2CCSC2=N)c1`: the inhibition entry in experiment [2] was “inactive”.

For `Cc1cccc(C2CN3CCSC3=N2)c1` (racemic), in experiment [1], the IC50 is 40 µM.

As for `N=c1sccn1CC(=O)c1ccc2ccccc2c1`, the inhibition result in experiment [2] is “inactive”.

As for `CC(=O)/N=c1\sccn1CC(=O)c1ccc(Br)cc1`, the inhibition result in experiment [2] is “inactive”.

As for `O=[N+]([O-])c1cccc(C2CN3CCSC3=N2)c1` (racemic), the IC50 in experiment [1] is 38 µM.

Take `CC(=O)/N=c1\sccn1CC(O)c1ccc([N+](=O)[O-])cc1` (racemic): in experiment [2], the inhibition result is “inactive”.

Regarding `CC(=O)/N=c1\sccn1CC(=O)c1ccc([N+](=O)[O-])cc1`, in experiment [2], the inhibition entry is “inactive”.

On to `Fc1ccc(C2CN3CCSC3=N2)cc1` (racemic), for which the IC50 in experiment [1] was determined as 16 µM.

For the molecule `CC(=O)/N=c1\sccn1CC(O)c1ccc(C)c(C)c1` (racemic), in experiment [2], the inhibition entry was “inactive”.

As to `CC(=O)/N=c1\sccn1CC(=O)c1ccc(C)c(C)c1`, the inhibition result in experiment [2] was “inactive”.

Regarding `O=[N+]([O-])c1ccc(C2CN3C=CSC3=N2)cc1` (racemic), the IC50 in experiment [1] was determined as 8.3 µM.
